How the values were obtained:
[1] = In vitro half-life at 37 degree Centigrade in phosphate-buffered saline(PBS; pH =7-7.2); type: ADME
[2] = biological target: T1, Methylated-DNA--protein-cysteine methyltransferase (Homo sapiens, UniProt P16455); assay: O6-Alkylguanine-DNA Alkyltransferase-Inactivating Activity (Concentration of inactivator required to produce 50% reduction in alkyltransferase activity)
T1 sequence (P16455 whole entry): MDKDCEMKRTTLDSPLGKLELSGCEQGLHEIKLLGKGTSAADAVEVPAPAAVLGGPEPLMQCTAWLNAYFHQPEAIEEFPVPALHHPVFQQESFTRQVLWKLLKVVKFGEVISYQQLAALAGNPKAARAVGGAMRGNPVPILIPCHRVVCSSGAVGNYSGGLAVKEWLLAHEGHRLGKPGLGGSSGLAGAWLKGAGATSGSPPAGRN
Outline: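 Pure recombinant human ATase (50–60 fmol, titrated so ATase is limiting) preincubated 1 h at 37 °C with varying inactivator in 200 µL buffer (50 mM Tris-HCl pH 8.3, 3 mM DTT, 1 mM EDTA, 1 mg/mL BSA) plus 10 µg calf thymus DNA. Then 3H-methylated DNA substrate (4 µg DNA, 100 fmol O6-methylguanine) added, 1 h at 37 °C. After acid hydrolysis, 3H-methylated protein counted by scintillation. Duplicates, experiments repeated several times.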

[3] = biological target: T1, Methylated-DNA--protein-cysteine methyltransferase; assay: O6-Alkylguanine-DNA Alkyltransferase-Inactivating Activity in Raji cells (Concentration of inactivator required to produce 50% reduction in alkyltransferase activity); type: cell-based
Outline: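 Raji cells in RPMI + 10% horse serum, 10^6/mL, exposed to inactivator or DMSO vehicle for 2 h at 37 °C. Cells washed, sonicated in Tris-DTT-EDTA buffer pH 8.3 with leupeptin, PMSF added, debris spun out. Supernatant ATase measured by transfer of 3H-methyl from O6-methylguanine DNA substrate to protein; activity expressed as % of untreated controls.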

Q: For `Cn1cncc1COC1N=C(N)Nc2[nH]cnc21` (stereo not given), which half-life [1] is on record?
A: 0.19 h

Q: What about the IC50 [2] of the same molecule?
A: 8500 nM

Q: And the IC50 [3]?
A: 21000 nM

Q: With `Nc1nc(OCc2ccccc2)c2[nH]cnc2n1` [6-O-BENZYLGUANINE] as the molecule, how does the half-life [1] read?
A: > 48 h

Q: For `NC1=NC(OCc2cncs2)c2[nH]cnc2N1` (stereo not given), which half-life [1] is on record?
A: > 48 h

Q: And the IC50 [2]?
A: 33 nM

Q: What about the IC50 [3] of the same molecule?
A: 60 nM

Q: For `NC1=Nc2nc[nH]c2C(OCc2cccnc2)N1` (stereo not given), which half-life [1] is on record?
A: > 48 h

Q: What about the IC50 [2] of the same molecule?
A: 430 nM

Q: What about the IC50 [3] of the same molecule?
A: 220 nM

Q: Which half-life [1] does the source give for `NC1=NC(OCc2ccc[n+]([O-])c2)c2[nH]cnc2N1` (stereo not given) here?
A: > 48 h

Q: What about the IC50 [2] of the same molecule?
A: 1400 nM

Q: And the IC50 [3]?
A: 5400 nM

Q: Which half-life [1] does the source give for `NC1=Nc2nc[nH]c2C(OCc2ccccn2)N1` (stereo not given) here?
A: > 48 h

Q: What about the IC50 [3] of the same molecule?
A: 6000 nM

Q: With `NC1=NC(OCc2cccs2)c2[nH]cnc2N1` (stereo not given) as the molecule, how does the half-life [1] read?
A: 0.67 h

Q: What about the IC50 [2] of the same molecule?
A: 18 nM

Q: What about the IC50 [3] of the same molecule?
A: 30 nM

Q: With `NC1=Nc2nc[nH]c2C(OCc2ccncc2)N1` (stereo not given) as the molecule, how does the half-life [1] read?
A: > 48 h

Q: And the IC50 [2]?
A: 130 nM

Q: What about the IC50 [3] of the same molecule?
A: 200 nM

Q: Which half-life [1] does the source give for `NC1=Nc2nc[nH]c2C(OCc2ccc(Cl)nc2)N1` (stereo not given) here?
A: > 48 h

Q: And the IC50 [2]?
A: 200 nM

Q: What about the IC50 [3] of the same molecule?
A: 120 nM

Q: Which half-life [1] does the source give for `NC1=Nc2nc[nH]c2C(OCc2cnsc2)N1` (stereo not given) here?
A: > 48 h

Q: What about the IC50 [2] of the same molecule?
A: 70 nM

Q: What about the IC50 [3] of the same molecule?
A: 70 nM

Q: With `NC1=Nc2nc[nH]c2C(OCc2ccco2)N1` (stereo not given) as the molecule, how does the half-life [1] read?
A: 0.38 h

Q: And the IC50 [2]?
A: 80 nM

Q: What about the IC50 [3] of the same molecule?
A: 120 nM

Q: Which half-life [1] does the source give for `NC1=Nc2nc[nH]c2C(OCc2cnco2)N1` (stereo not given) here?
A: > 48 h

Q: What about the IC50 [2] of the same molecule?
A: 350 nM

Q: What about the IC50 [3] of the same molecule?
A: 220 nM

Q: With `NC1=Nc2nc[nH]c2C(OCc2ccc(Br)s2)N1` (stereo not given) as the molecule, how does the half-life [1] read?
A: 1.95 h

Q: What about the IC50 [2] of the same molecule?
A: 5 nM

Q: What about the IC50 [3] of the same molecule?
A: 10 nM

Q: What does the source list for `NC1=NC(OCc2ccnc(Cl)c2)c2[nH]cnc2N1` (stereo not given)?
A: half-life [1]: > 48 h; IC50 [2]: 40 nM; IC50 [3]: 50 nM

Q: Which results are given for `NC1=NC(OCc2cncc(Br)c2)c2[nH]cnc2N1` (stereo not given)?
A: half-life [1]: > 48 h; IC50 [2]: 250 nM; IC50 [3]: 200 nM

Q: Which half-life [1] does the source give for `NC1=Nc2nc[nH]c2C(OCc2cnc3c(c2)OCO3)N1` (stereo not given) here?
A: > 48 h

Q: And the IC50 [2]?
A: 230 nM

Q: And the IC50 [3]?
A: 90 nM
